Measurements: ChEMBL document CHEMBL1142968, “Synthetic anticancer vaccine candidates: rational design of antigenic peptide mimetics that activate tumor-specific T-cells” (2007)
*1 amine or outer side, *2 acyl side, *3 side chain or, on linkers, in order; H or OH if unused. Where a SMILES comes first, the peptide text is derived from it. Side-chain parts run from the residue outwards. [ ]: non-standard residue; d: D form. The star is where a group is joined. X2 = O=C([C@@H]1Cc2c([nH]c3ccccc23)CN1CCN[*:1])[*:2]; X8 = O=C(CN(CCN[*:1])Cc1ccc([N+](=O)[O-])cc1)[*:2]; N(2-Aminoethyl)Gly = O=C(CN(CCN[*:3])[*:1])[*:2]; X7 = O=C(CN(CCN[*:1])CCc1c[nH]c2ccccc12)[*:2]; X4 = O=C([C@@H]1Cc2ccccc2CN1CCN[*:1])[*:2]; X9 = O=C(CN(CCN[*:1])Cc1ccnc2ccccc12)[*:2]; X6 = O=C(CN(CCN[*:1])CCc1ccccc1)[*:2]; X3 = O=C(CN(CCN[*:1])Cc1ccccc1)[*:2]; X1 = O=C(Cc1c[nH]c2ccccc12)*; 3Amb = NCc1cccc(C(=O)O)c1; PhAc = O=C(Cc1ccccc1)*; βAla = NCCC(=O)O

Assays:
Homo sapiens = organism: Homo sapiens; experiment: Binding affinity to HLA-A2 in TAP-deficient HLA-A2+T2 cells assessed as fluorescence intensity relative to ELA
Method in brief: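 T2 cells (TAP-deficient, HLA-A2+) loaded overnight at 37 °C in serum-free RPMI-1640 with 100 µM compound plus human β2-microglobulin (100 ng/mL). Washed, stained with HLA-A2 mAb HB54 or isotype control (30 min, 4 °C), then PE anti-mouse IgG (30 min); flow cytometry. RFI = specific MFI / control MFI. Value reported as […].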

T-cell [1] = experiment: Stimulation of INFgamma production in 10C10 T cells at 10 uM by flow cytometry; assay type: functional, Homo sapiens
Method in brief: (§1)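 Melan-A/MART-1-specific CD8 clones. T2 cells are pulsed 1 h at 37 °C with 10 µM compound and washed. 2 × 10^5 of them are co-cultured with 10^5 clone cells in RPMI-1640/10% FCS with brefeldin A (10 µg/mL) for 6 h at 37 °C. Cells are fixed in 4% PFA, then saponin-permeabilized and stained with PE anti-IFN-γ (5 µg/mL, 30 min). Flow cytometry on 10^4 events gives the % IFN-γ+ cells and the MFI.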

T-cell [2] = experiment: Stimulation of INFgamma production in M77.84 T cells at 10 uM by flow cytometry; assay type: functional, Homo sapiens; method in brief: as §1
T-cell [3] = experiment: Stimulation of INFgamma production in M199.2.7 T cells at 10 uM by flow cytometry; assay type: functional, Homo sapiens; method in brief: as §1
T-cell [4] = experiment: Stimulation of INFgamma production in M199.3.2 T cells at 10 uM by flow cytometry; assay type: functional, Homo sapiens; method in brief: as §1
[5] = Stimulation of INFgamma production in MEL1.37 T cells at 10 uM by flow cytometry; assay type: functional, Homo sapiens; method in brief: as §1
T-cell [6] = experiment: Stimulation of INFgamma production in CDM41 ELA1 T cells at 10 uM by flow cytometry; assay type: functional, Homo sapiens; method in brief: as §1
T-cell [7] = experiment: Stimulation of INFgamma production in M17.29 ELA1 T cells at 10 uM by flow cytometry; assay type: functional, Homo sapiens; method in brief: as §1
T-cell [8] = experiment: Stimulation of INFgamma production in CDM41 T cells at 10 uM by flow cytometry; assay type: functional, Homo sapiens; method in brief: as §1
T-cell [9] = experiment: Stimulation of INFgamma production in M17.29 T cells at 10 uM by flow cytometry; assay type: functional, Homo sapiens; method in brief: as §1
T-cell [10] = experiment: Stimulation of INFgamma production in MEL1.38 T cells at 10 uM by flow cytometry; assay type: functional, Homo sapiens

| SMILES | Ratio (Homo sapiens) | Activity (T-cell [2]) [%] | Activity (T-cell [3]) [%] | Activity [5] [%] | further results |
| --- | --- | --- | --- | --- | --- |
| CC(C)C[C@H](NC(=O)CCN)C(=O)N[C@@H](C)C(=O)NCCN(CC(=O)NCc1cccc(C(=O)N[C@@H](CC(C)C)C(=O)N[C@H](C(=O)N[C@H](C(=O)O)C(C)C)[C@@H](C)O)c1)Cc1ccnc2ccccc12 (H-[βAla]LA[X9][3Amb]LTV-OH) | 1.31 |  |  |  |  |
| CC[C@H](C)[C@H](NC(=O)CNC(=O)CN(CCNC(=O)[C@H](C)NC(=O)[C@H](CC(C)C)NC(=O)[C@@H](N)CCC(=O)O)Cc1cccc2ccccc12)C(=O)N[C@@H](CC(C)C)C(=O)N[C@H](C(=O)N[C@H](C(=O)O)C(C)C)[C@@H](C)O | 0.7 |  |  |  |  |
| CC[C@H](C)[C@H](NC(=O)CNC(=O)CN(CCNC(=O)[C@H](C)NC(=O)[C@H](CC(C)C)NC(=O)[C@@H](N)CCC(=O)O)Cc1ccnc2ccccc12)C(=O)N[C@@H](CC(C)C)C(=O)N[C@H](C(=O)N[C@H](C(=O)O)C(C)C)[C@@H](C)O | 0.79 | 0 | 0 | 3 | Activity (T-cell [1]): 0%; Activity (T-cell [4]): 0%; Activity (T-cell [6]): 69%; Activity (T-cell [7]): 0% |
| CC(C)C[C@H](NC(=O)CCN)C(=O)N[C@@H](C)C(=O)NCCN(CCc1c[nH]c2ccccc12)CC(=O)NCc1cccc(C(=O)N[C@@H](CC(C)C)C(=O)N[C@H](C(=O)N[C@H](C(=O)O)C(C)C)[C@@H](C)O)c1 (H-[βAla]LA[X7][3Amb]LTV-OH) | 0.86 |  |  |  |  |
| CC(C)C[C@H](NC(=O)CCN)C(=O)N[C@@H](C)C(=O)NCCN(CC(=O)NCc1cccc(C(=O)N[C@@H](CC(C)C)C(=O)N[C@H](C(=O)N[C@H](C(=O)O)C(C)C)[C@@H](C)O)c1)C(=O)Cc1ccccc1 (PhAc-[N(2-Aminoethyl)Gly]([Ala-Leu-βAla])[3Amb]LTV-OH) | 0.54 |  |  |  |  |
| CC[C@H](C)[C@H](NC(=O)CNC(=O)[C@H](Cc1c[nH]c2ccccc12)NC(=O)CNC(=O)[C@H](C)NC(=O)[C@H](CC(C)C)NC(=O)[C@@H](N)CCC(=O)O)C(=O)N[C@@H](CC(C)C)C(=O)N[C@H](C(=O)N[C@H](C(=O)O)C(C)C)[C@@H](C)O |  | 90 | 15 | 81 | Activity (T-cell [1]): 0%; Activity (T-cell [4]): 54%; Activity (T-cell [6]): 47%; Activity (T-cell [7]): 55% |
| CC[C@H](C)[C@H](NC(=O)CNC(=O)CN(CCNC(=O)[C@H](C)NC(=O)[C@H](CC(C)C)NC(=O)CCN)Cc1ccccc1)C(=O)N[C@@H](CC(C)C)C(=O)N[C@H](C(=O)N[C@H](C(=O)O)C(C)C)[C@@H](C)O | 0.96 |  |  |  |  |
| CC[C@H](C)[C@H](NC(=O)CNC(=O)CN(CCNC(=O)[C@H](C)NC(=O)[C@H](CC(C)C)NC(=O)[C@@H](N)CCC(=O)O)CC1CCCCC1)C(=O)N[C@@H](CC(C)C)C(=O)N[C@H](C(=O)N[C@H](C(=O)O)C(C)C)[C@@H](C)O | 0.86 |  |  |  |  |
| CC[C@H](C)[C@H](NC(=O)CNC(=O)CN(CCNC(=O)[C@H](C)NC(=O)[C@H](CC(C)C)NC(=O)[C@@H](N)CCC(=O)O)Cc1ccc(O)cc1)C(=O)N[C@@H](CC(C)C)C(=O)N[C@H](C(=O)N[C@H](C(=O)O)C(C)C)[C@@H](C)O | 0.83 | 0 | 0 | 0 | Activity (T-cell [1]): 0%; Activity (T-cell [4]): 0%; Activity (T-cell [6]): 46%; Activity (T-cell [7]): 0% |
| CC(C)C[C@H](NC(=O)CCN)C(=O)N[C@@H](C)C(=O)NCCN(CC(=O)NCc1cccc(C(=O)N[C@@H](CC(C)C)C(=O)N[C@H](C(=O)N[C@H](C(=O)O)C(C)C)[C@@H](C)O)c1)Cc1ccccc1 (H-[βAla]LA[X3][3Amb]LTV-OH) | 0.95 |  |  |  |  |
| CC(C)C[C@H](NC(=O)CCN)C(=O)N[C@@H](C)C(=O)NCCN1Cc2[nH]c3ccccc3c2C[C@H]1C(=O)NCc1cccc(C(=O)N[C@@H](CC(C)C)C(=O)N[C@H](C(=O)N[C@H](C(=O)O)C(C)C)[C@@H](C)O)c1 (H-[βAla]LA[X2][3Amb]LTV-OH) | 0.81 |  |  |  |  |
| CC[C@H](C)[C@H](NC(=O)CNC(=O)[C@H](Cc1ccccc1)NC(=O)CNC(=O)[C@H](C)NC(=O)[C@H](CC(C)C)NC(=O)[C@@H](N)CCC(=O)O)C(=O)N[C@@H](CC(C)C)C(=O)N[C@H](C(=O)N[C@H](C(=O)O)C(C)C)[C@@H](C)O |  | 32 | 7 | 71 | Activity (T-cell [4]): 83%; Activity (T-cell [6]): 58%; Activity (T-cell [7]): 48% |
| CC(C)C[C@H](NC(=O)CCN)C(=O)N[C@@H](C)C(=O)NCCN(CCc1ccccc1)CC(=O)NCc1cccc(C(=O)N[C@@H](CC(C)C)C(=O)N[C@H](C(=O)N[C@H](C(=O)O)C(C)C)[C@@H](C)O)c1 (H-[βAla]LA[X6][3Amb]LTV-OH) | 0.25 |  |  |  |  |
| CC[C@H](C)[C@H](NC(=O)CNC(=O)CN(CCNC(=O)[C@H](C)NC(=O)[C@H](CC(C)C)NC(=O)[C@@H](N)CCC(=O)O)Cc1ccccc1)C(=O)N[C@@H](CC(C)C)C(=O)N[C@H](C(=O)N[C@H](C(=O)O)C(C)C)[C@@H](C)O | 0.9 |  |  |  |  |
| CC(C)C[C@H](NC(=O)CCN)C(=O)N[C@@H](C)C(=O)NCCN1Cc2ccccc2C[C@H]1C(=O)NCc1cccc(C(=O)N[C@@H](CC(C)C)C(=O)N[C@H](C(=O)N[C@H](C(=O)O)C(C)C)[C@@H](C)O)c1 (H-[βAla]LA[X4][3Amb]LTV-OH) | 0.64 |  |  |  |  |
| CC(C)C[C@H](NC(=O)CCN)C(=O)N[C@@H](C)C(=O)NCCN(CC(=O)NCc1cccc(C(=O)N[C@@H](CC(C)C)C(=O)N[C@H](C(=O)N[C@H](C(=O)O)C(C)C)[C@@H](C)O)c1)Cc1ccc([N+](=O)[O-])cc1 (H-[βAla]LA[X8][3Amb]LTV-OH) | 0.86 |  |  |  |  |
| CC[C@H](C)[C@H](NCCNC(=O)[C@H](Cc1c[nH]c2ccccc12)NCCNC(=O)[C@H](C)NC(=O)[C@H](CC(C)C)NC(=O)[C@@H](N)CCC(=O)O)C(=O)N[C@@H](CC(C)C)C(=O)N[C@H](C(=O)N[C@H](C(=O)O)C(C)C)[C@@H](C)O | 1.61 |  |  |  |  |
| CC[C@H](C)[C@H](NCCNC(=O)[C@H](Cc1ccc(O)cc1)NCCNC(=O)[C@H](C)NC(=O)[C@H](CC(C)C)NC(=O)[C@@H](N)CCC(=O)O)C(=O)N[C@@H](CC(C)C)C(=O)N[C@H](C(=O)N[C@H](C(=O)O)C(C)C)[C@@H](C)O | 1.71 |  |  |  |  |
| CC[C@H](C)[C@H](NC(=O)CNC(=O)CN(CCNC(=O)[C@H](C)NC(=O)[C@H](CC(C)C)NC(=O)[C@@H](N)CCC(=O)O)Cc1ccc([N+](=O)[O-])cc1)C(=O)N[C@@H](CC(C)C)C(=O)N[C@H](C(=O)N[C@H](C(=O)O)C(C)C)[C@@H](C)O | 0.85 | 0 | 0 | 0 | Activity (T-cell [1]): 0%; Activity (T-cell [4]): 0%; Activity (T-cell [6]): 64%; Activity (T-cell [7]): 0% |
| CC(C)C[C@H](NC(=O)CCN)C(=O)N[C@@H](C)C(=O)NCCN(CC(=O)NCc1cccc(C(=O)N[C@@H](CC(C)C)C(=O)N[C@H](C(=O)N[C@H](C(=O)O)C(C)C)[C@@H](C)O)c1)C(=O)Cc1c[nH]c2ccccc12 (X1-[N(2-Aminoethyl)Gly]([Ala-Leu-βAla])[3Amb]LTV-OH) | 1.02 | 12 | 25 | 89 | Activity (T-cell [8]): 31%; Activity (T-cell [9]): 27%; Activity (T-cell [1]): 0%; Activity (T-cell [10]): 44% |
| CC[C@H](C)[C@H](NC(=O)CNC(=O)[C@H](Cc1ccc(O)cc1)NC(=O)CNC(=O)[C@H](C)NC(=O)[C@H](CC(C)C)NC(=O)[C@@H](N)CCC(=O)O)C(=O)N[C@@H](CC(C)C)C(=O)N[C@H](C(=O)N[C@H](C(=O)O)C(C)C)[C@@H](C)O |  | 4 | 0 | 84 | Activity (T-cell [1]): 0%; Activity (T-cell [4]): 78%; Activity (T-cell [6]): 63%; Activity (T-cell [7]): 32% |
